Screening data from PubChem.
This is a sample that favours compounds with a hit; in the whole collection about 2.4% have one here.
S100A4 inh HTS: inhibitors of S100A4-myosin IIA peptide binding, primary screen, biochemical, fluorescence polarization, TAMRA-MyoIIA peptide. inhibition, % at 10.7 µM. 0.14% of 360,000 active. Protein S100-A4 (Homo sapiens), P26447;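 active means mean inhibition of at least 70% across replicates, with every replicate also reaching that level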
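Assay system: human S100A4 monomer with TAMRA-labelled myosin IIA peptide / Buffer or medium: Calcium-containing HEPES buffer, pH 7.2 / Reagent: TAMRA-labelled myosin IIA heavy-chain peptide probe, 5 nM / Compound: one dose per compound / Timing: polarization read 5 min after assay mix addition, stable 5–60 min / Benchmarks: neutral control DMSO, positive control TFP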
ERAP1 inh: human ERAP1 aminopeptidase inhibitors, primary screen, biochemical, single point, plate reader. Endoplasmic reticulum aminopeptidase 1 (Homo sapiens), Q9NZ08. recombinant ERAP1, Leu-AMC fluorescence, 60 min. inhibition, % at 10.7 µM. 0.15% of 340,000 active. AID 652197, 2013;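 active means mean replicate inhibition of at least 30%, or all replicates individually reaching that 30% level; inactive means mean below 30% and not every replicate reaching it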
Target sequence (Q9NZ08 whole entry, looked up): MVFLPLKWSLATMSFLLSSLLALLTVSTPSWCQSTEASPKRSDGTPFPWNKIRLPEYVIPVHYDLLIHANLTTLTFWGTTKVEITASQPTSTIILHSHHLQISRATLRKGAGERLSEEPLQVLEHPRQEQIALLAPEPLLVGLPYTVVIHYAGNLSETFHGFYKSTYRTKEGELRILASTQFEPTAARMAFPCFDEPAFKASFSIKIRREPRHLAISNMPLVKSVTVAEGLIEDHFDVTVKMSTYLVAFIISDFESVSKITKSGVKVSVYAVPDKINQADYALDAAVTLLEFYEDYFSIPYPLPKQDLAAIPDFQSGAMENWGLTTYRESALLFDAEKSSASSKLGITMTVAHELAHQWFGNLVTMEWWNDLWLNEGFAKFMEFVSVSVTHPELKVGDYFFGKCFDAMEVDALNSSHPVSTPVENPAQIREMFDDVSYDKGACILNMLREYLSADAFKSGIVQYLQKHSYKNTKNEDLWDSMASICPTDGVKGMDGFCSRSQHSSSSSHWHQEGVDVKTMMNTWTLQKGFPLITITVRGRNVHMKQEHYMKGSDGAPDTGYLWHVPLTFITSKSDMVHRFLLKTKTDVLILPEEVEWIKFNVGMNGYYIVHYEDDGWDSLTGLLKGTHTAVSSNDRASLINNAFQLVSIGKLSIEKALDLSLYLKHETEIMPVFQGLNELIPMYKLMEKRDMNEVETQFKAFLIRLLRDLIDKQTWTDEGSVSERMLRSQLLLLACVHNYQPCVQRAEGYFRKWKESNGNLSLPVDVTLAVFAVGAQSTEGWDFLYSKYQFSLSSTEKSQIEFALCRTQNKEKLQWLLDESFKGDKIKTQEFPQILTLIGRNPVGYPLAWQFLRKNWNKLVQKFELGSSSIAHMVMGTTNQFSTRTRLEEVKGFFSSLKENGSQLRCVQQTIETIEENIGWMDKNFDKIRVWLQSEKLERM
Ecoli rRNA inh: reduced GFP signal of wild-type E. coli, primary screen, bacterial rRNA inhibitor project, GFP/RFP fluorescence, OD600, single point; GFP signal change (wild-type ribosome), % (no concentration beside the values); 1.6% of 350,000 active; E. coli WT GFP vs humanized-ribosome RFP mutants, 24 h; stronger effect = lower value; DMSO median 0, no signal -100;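 active means significant combined selectivity score with lowered wild-type GFP, culture density cut under 30%, mutant RFP and density less affected; inactive means any of these conditions unmet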
ARNT TACC3 PPI: disruptors of ARNT/TACC3 protein interaction, primary screen, biochemical, AlphaScreen, single concentration. Transforming acidic coiled-coil-containing protein 3 (Homo sapiens), Q9Y6A5. AlphaScreen His-ARNT PAS-B/GST-TACC3 binding, luminescence; TACC3 fragment carries E629A point mutation. inhibition, % at 9.99 µM. 0.66% of 390,000 active;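 active means mean inhibition of replicates at least 50% and at least half of replicates each reaching 50%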
PGC1a acetyl inh: inhibitors of PGC1a acetylation signal, primary screen, cell-based, U2OS, AlphaScreen, inhibitor mode. AlphaScreen anti-acetyl-lysine; with virally co-expressed GCN5 acetyltransferase. inhibition, % at 15.6 µM. 0.17% of 350,000 active. AID 651687, 2012;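 active means every replicate shows inhibition of at least 40%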
Casp6 inh: human caspase-6 inhibitors, primary screen, biochemical, VEID-R110 fluorescence, single point, set 2. purified caspase-6, Z-VEID-R110 cleavage fluorescence. AID 686996, 2013. P55212. inhibition, % at 12.5 µM. 0.53% of 350,000 active;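 active means mean inhibition across replicates at least about 35%, with every replicate also reaching that limit, limit read from the data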
Numbers stand for hits; - = inactive; . = no result given; ! = repeats disagree.

SMILES	S100A4 inh HTS	ERAP1 inh	Ecoli rRNA inh	ARNT TACC3 PPI	PGC1a acetyl inh	Casp6 inh
Oc1ccc(/C=N/n2c(-c3ccccc3)n[nH]c2=S)cc1Br	-	-	-	-	-	52
CCCNC(=O)Nc1ccc2c(c1)C(=O)N(C)[C@H]1CC[C@H](CC(=O)O)O[C@H]1CO2	.	.	-	-	-	.
N#Cc1cc2c(nc1SCc1ccccc1)CCCCC2	.	.	.	-	-	.
Cc1cc(=O)oc2c(CN3CCN(C)CC3)c(O)c(Cl)cc12	-	86	-	-	.	-
O=C(Nc1ccc2c(c1)OCO2)N[C@H]1CC[C@H](CC(=O)N2CCN(c3ccccc3)CC2)O[C@H]1CO	-	-	-	-	-	-
COCC#Cc1ccc([C@H]2[C@H]3CN(C(=O)CN4CCOCC4)CC(=O)N3[C@H]2CO)cc1	-	.	-	.	-	.
Cc1noc(C)c1NC(=O)Nc1ccc2c(c1)C(=O)N([C@@H](C)CO)C[C@@H](C)[C@@H](CN(C)S(=O)(=O)c1c(C)noc1C)OCCCC[C@@H](C)O2	-	-	-	-	-	-
COc1ccc2c(c1)oc(=O)c1cc(OC)ccc12	-	-	-	-	-	-
COc1ccccc1N(CC(=O)N/N=C/c1c(O)ccc2ccccc12)S(C)(=O)=O	.	.	.	83	.	.
O=C1C=CCCN1C(=O)/C=C/c1cccc(Br)c1	-	-	.	.	46.4	-
Cn1c(C(=O)NCc2cccnc2)cc2sccc21	-	-	-	-	-	-
COc1ccc(-c2[nH]ncc2CN2CCCC(C(=O)c3cccc(OC)c3)C2)cc1 (stereo unspecified)	-	-	-	-	-	-
O=c1c([N+](=O)[O-])c(N2CCOCC2)c2ccccc2n1Cc1ccccc1	-	-	-	-	.	-
COc1ccc(CCNC(=O)c2ccc(CSc3ccccc3)o2)cc1	-	-	-37.3	-	-	.
O=C(COc1ccc(Br)cc1)NNC(=O)c1cc(S(=O)(=O)N2CCOCC2)ccc1Cl	-	-	-19	-	.	-
CCCC(=O)N1CC2(CN(S(=O)(=O)CC)C2)c2c(n(C)c3cc(OC)ccc23)[C@H]1CO	-	-	-	.	-	.
C/C(=N/O)c1cccc(N2Cc3ccccc3C2)c1	-	-	-	-	-	-
Cc1ccc(CSc2[nH]c(=O)ncc2C)cc1	-	-	-19	-	-	-
Cc1ccc(S(=O)(=O)Nc2ccccc2F)cc1C(=O)OC(C)C(=O)N1CCOCC1 (stereo unspecified)	74.9	-	-	-	.	-
COc1cc(/C=C/c2cc(C(=O)O)c3ccccc3n2)ccc1OC(F)F	-	-	-26	-	-	-
COc1ccc(Cl)cc1NC(=S)N(Cc1cccnc1)Cc1ccco1	-	-	-24	-	-	-
COc1cc(CN2CCCCCC2)cc([N+](=O)[O-])c1O	-	-	-	-	-	-
Cn1c(=O)n(C)c2cc([N+](=O)[O-])c(N3CCN(C(=O)C(C)(C)C)CC3)cc21	-	-	-23	-	-	-
Cc1cc(C(=O)N/N=C/c2cc([N+](=O)[O-])ccc2O)c2ccccc2n1	.	.	.	76	.	.
O=C(CCN1CCCCC1)N[C@H]1CC[C@H](CCn2cc(-c3ccccc3)nn2)O[C@@H]1CO	124	-	-	-	-	-
SMILES	S100A4 inh HTS	ERAP1 inh	Ecoli rRNA inh	ARNT TACC3 PPI	PGC1a acetyl inh	Casp6 inh
Cc1cc(C)n(CC(=O)N/N=C/c2cc([N+](=O)[O-])ccc2O)n1	-	-	-	72.2	.	-
COCCNS(=O)(=O)c1ccc2c3c(cccc13)C(=O)N2C	-	-	-	-	-	-
COc1cccc(N2[C@@H](CC(=O)O)c3ccc(/C=C/C(=O)O)cc3S2(=O)=O)c1	-	-	-	.	.	62
O=C(NCCN1CCN(c2ccccc2F)CC1)c1ccc2nc3ccccc3c(=O)n2c1	-	-	-	48.2	-	-
C/C(=N/NC(=O)c1cnccn1)c1ccncc1	-	-	-	-	-	-
CCOC(=O)c1cn[nH]c1NC(=S)Nc1ccc(Cl)cc1	-	-	-40.6	.	-	-
O=c1[nH]c(=S)[nH]c2c1C(c1ccc(Br)cc1)c1c([nH]c(=S)[nH]c1=O)O2	-	-	-	-	-	96
COc1ccccc1CNC(=O)C[C@@H]1CC[C@@H]2[C@H](COC[C@@H](O)CN2C(=O)Nc2ccc(Cl)cc2)O1	-	-	-	-	-	-
O=C(NNC(=O)C12CC3CC(CC(C3)C1)C2)c1cnccn1	.	.	.	-	-	.
C=CCN(c1ccc(C(=O)Nc2ccc3c(c2)n(C)c(=O)n3C)cc1)S(C)(=O)=O	-	-	-	-	-	-
Cc1ccc(C)c(NC(=O)CN(C)C(=O)c2ccccc2OCc2c(C)noc2C)c1	-	-	-	-	-	-
Cc1c(CC(=O)NCCCC(=O)O)c(=O)oc2cc3occ(-c4ccccc4)c3cc12	-	-	-	-	-	-
CC(=NNC(=S)N(Cc1ccccn1)Cc1ccccn1)c1cnccn1	-	-	-15.7	64.2	.	-
O=C(c1ccccc1Cl)N1CCNCC1	.	.	.	-	67	.
COc1ccc2cc(-c3[nH]ncc3CN3CCCC3c3nonc3C)ccc2c1 (stereo unspecified)	-	-	-23	-	-	-
O=C(N[C@H]1CC[C@@H](CCn2cc(C3CCCC3)nn2)O[C@H]1CO)c1cccnc1	-	-	-	.	-	-
